The record followed here is ChEMBL document CHEMBL4359825, “Synthesis of novel S-linked dihydroartemisinin derivatives and evaluation of their anticancer activity” (Eur J Med Chem, 2019).

For experiment [1], the system named is PC-3. Put plainly: Induction of cell death in human PC3 cells measured after 72 hrs by propidium iodide staining based flow cytometry analysis. Type of experiment: functional. Put shortly:
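PC-3 cells in six-well plates exposed to 3 or 10 μM for 72 h, 0.1% DMSO vehicle as control; cells harvested, PBS-washed, stained with propidium iodide (5 μg/mL) 20 min at 4 °C; percentage dead cells read by flow cytometry; t-test against vehicle.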

The subject of experiment [2] is PC-3. Briefly: Anticancer activity against human PC3 cells assessed as cell viability measured after 72 hrs by MTT assay (reference value: 100 +/- 18.8 %). More on the design: concentration or dose not given beside the values. Type of experiment: functional.
The subject of experiment [3] is PC-3. Put plainly: Downregulation of E2F1 mRNA expression in human PC3 cells at 3 to 10 uM measured after 72 hrs by TRIzol dye based RT-PCR analysis. The format is functional, cell-based. In outline: (§1)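 PC-3 (1.25 × 10^5/well) treated 72 h with 3 or 10 μM. Total RNA extracted with TRIzol; cDNA made from 2 μg RNA. SYBR qPCR: 95 °C 10 min, then 40 cycles of 95 °C/60 °C. Expression normalised to GAPDH by 2^-ΔΔCt; three experiments.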

For experiment [4], the system named is PC-3. Briefly: Induction of apoptosis in human PC3 cells assessed as decrease in pro-caspase-9 level after 72 hrs by Western blot analysis. Type of experiment: functional, cell-based. In outline:
(§2)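 Western blot: PC-3 seeded 1.25 × 10^5/well, exposed to 0.1–10 μM for 72 h. Lysed in 2× SDS buffer and sonicated; 20–25 μg protein run on 12% SDS gel, transferred to PVDF, blocked in 5% BSA/TBST. Primary antibodies overnight, secondary 1 h; ECL detection, β-actin loading control.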

The test system of experiment [5] is PC-3. Briefly: Upregulation of p21 mRNA expression in human PC3 cells at 3 to 10 uM measured after 72 hrs by TRIzol dye based RT-PCR analysis. The format is functional, cell-based. In outline:
(§3)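 PC-3 cells (1.25×10^5 per well) treated 72 h at 3 or 10 μM; total RNA by TRIzol, cDNA from 2 μg; SYBR real-time PCR, 95 °C 10 min then 40 cycles 95 °C 15 s/60 °C; Ct normalised to GAPDH, relative expression by 2^-ΔΔCt; three experiments.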

The test system of experiment [6] is PC-3. Briefly: Induction of apoptosis in human PC3 cells assessed as decrease in mitochondrial membrane potential at 3 to 10 uM after 48 hrs by JC-1 staining based fluorescence microscopy analysis. The format is functional, cell-based. In outline: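 PC-3 cells exposed to 3 or 10 μM for 48 h, then stained with JC-1 (10 μM) for 30 min in the dark. Mitochondrial potential judged by red/green fluorescence under a fluorescence microscope.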

In experiment [7] the test system is PC-3. Put plainly: Upregulation of NOXA mRNA expression in human PC3 cells at 3 to 10 uM measured after 72 hrs by TRIzol dye based RT-PCR analysis. Type of experiment: functional, cell-based. In outline:
as §3

A further experiment deals with A-431. Briefly: Anticancer activity against human A431 cells assessed as reduction in cell viability measured after 72 hrs by MTT assay. The settings on record: A-431, 72 h. The format is functional, cell-based.
A further experiment deals with MDA-MB-231. Put plainly: Anticancer activity against human MDA-MB-231 cells assessed as cell viability measured after 72 hrs by MTT assay (reference value: 100 +/- 20.0 %). The format is functional. More on the design: concentration or dose not given beside the values.
In experiment [8] the test system is PC-3. Briefly: Downregulation of Pin1 expression in human PC3 cells at 3 to 10 uM measured after 72 hrs by Western blot analysis. The format is functional, cell-based. Put shortly: as §2
A further experiment concerns HepG2. Briefly: Anticancer activity against human HepG2 cells assessed as cell viability measured after 72 hrs by MTT assay (reference value: 100 +/- 6.5 %). Type of experiment: functional. More on the design: concentration or dose not given beside the values.
The test system of experiment [9] is PC-3. Put plainly: Induction of apoptosis in human PC3 cells assessed as cell shrinkage at 3 to 10 uM after 72 hrs by phase contrast microscopy. The format is functional, cell-based. In outline:
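PC-3 cells in exponential growth exposed to 3 or 10 μM for 72 h, washed gently with PBS, and apoptotic morphology recorded by phase-contrast microscopy.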

Experiment [10] relates to PC-3. Put plainly: Downregulation of Pin1 in human PC3 cells harboring siRNA measured after 72 hrs by Western blot analysis. The format is functional, cell-based. Put shortly: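 PC-3 cells (1.5 × 10^5/well) transfected with Pin1 siRNA (25 nM) using Lipofectamine RNAiMAX in Opti-MEM, alone or with test agent, for 72 h. Pin1 assessed by western blot with β-actin loading control.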

The test system of experiment [11] is PC-3. Briefly: Antiproliferative activity against human PC3 cells assessed as reduction in cell viability upto 10 uM incubated for 24 hrs by MTT assay. The format is functional, cell-based.
Experiment [12] has as its system PC-3. Put plainly: Downregulation of cMyc in human PC3 cells at 3 to 10 uM measured after 72 hrs by Western blot analysis. Type of experiment: functional, cell-based. Put shortly:
as §2

Experiment [13] deals with PC-3. Put plainly: Cell cycle arrest in human PC3 cells assessed as accumulation at S phase at 3 uM measured after 48 hrs by RNase/propidium iodide staining based flow cytometry analysis (reference value: 22.40 %). Type of experiment: functional.
For experiment [14], the target named is Peptidyl-prolyl cis-trans isomerase NIMA-interacting 1 (Homo sapiens) (UniProt Q13526). Briefly: Inhibition of Pin1 in human PC3 cells assessed as downregulation of cyclin D1 measured after 72 hrs by Western blot analysis. Type of experiment: cell-based. In outline: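 PC-3 cells (1.25×10^5 per well) exposed 72 h to 0.1, 0.3, 1, 3 or 10 μM; lysed in 2× SDS buffer, sonicated, BCA-quantified; 20-25 μg protein on 12% SDS gel, PVDF, 5% BSA block, primary antibody overnight, secondary 1 h; ECL detection, β-actin loading control.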

The test system of experiment [15] is PC-3. Put plainly: Cell cycle arrest in human PC3 cells assessed as accumulation at S phase at 10 uM measured after 48 hrs by RNase/propidium iodide staining based flow cytometry analysis (reference value: 22.40 %). Type of experiment: functional.
The test system of experiment [16] is PC-3. Briefly: Induction of apoptosis in human PC3 cells assessed as decrease in pro-caspase-3 level after 72 hrs by Western blot analysis. Type of experiment: functional, cell-based. Put shortly:
as §2

The subject of experiment [17] is PC-3. Briefly: Downregulation of BCL-xL mRNA expression in human PC3 cells at 3 to 10 uM measured after 72 hrs by TRIzol dye based RT-PCR analysis. Type of experiment: functional, cell-based. In outline: as §1
For experiment [18], the system named is PC-3. Briefly: Antimigratory activity against human PC3 cells assessed as reduction in cell migration at 10 uM measured upto 24 hrs in presence of pan-caspase inhibitor Z-VAD-fmk by scratch wound healing assay. Type of experiment: functional, cell-based. Put shortly:
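PC-3 monolayers pretreated 2 h with pan-caspase inhibitor Z-VAD-FMK (10 μM) before scratching and treatment with test agent. Wound closure imaged by phase contrast at 0, 12 and 24 h.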

In experiment [19] the test system is PC-3. Put plainly: Antimetastatic activity against human PC3 cells assessed as inhibition of MMP-2 at 3 to 10 uM measured after 48 hrs by gelatin zymography. The format is functional, cell-based. In outline: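 PC-3 monolayers scratched, then treated with 3 or 10 μM for 48 h in serum-containing medium, then 24 h in serum-free medium. Conditioned medium run non-reduced on 7.5% SDS-PAGE containing gelatin 4 mg/mL. Gel washed in 2.5% Triton X-100, incubated 24 h at 37 °C in Tris pH 7.5 with CaCl2/ZnCl2, Coomassie stained; lysis seen as clear bands.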

Experiment [20] has as its target Peptidyl-prolyl cis-trans isomerase NIMA-interacting 1 (Homo sapiens) (UniProt Q13526). Briefly: Inhibition of proteasome mediated Pin1 in human PC3 cells at 10 uM measured after 72 hrs in presence of MG132. The format is cell-based.
Experiment [21] relates to PC-3. Briefly: Antimigratory activity against human PC3 cells assessed as reduction in cell migration at 3 to 10 uM measured after 48 hrs by transwell assay. The format is functional, cell-based. In outline:
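Transwell migration through 8.0 μm polycarbonate membranes: 40,000 PC-3 cells in serum-free medium in the upper chamber with 3 or 10 μM; RPMI-1640 with 10% FBS below. After 48 h, non-migrated cells swabbed off. Migrated cells fixed in 75% ethanol for 10 min, Hoechst stained and counted per field versus DMSO.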

The source made the active and inactive calls. No cut-off for these calls is given here.

Peptidyl-prolyl cis-trans isomerase NIMA-interacting 1 (Homo sapiens), sequence (Q13526 whole entry): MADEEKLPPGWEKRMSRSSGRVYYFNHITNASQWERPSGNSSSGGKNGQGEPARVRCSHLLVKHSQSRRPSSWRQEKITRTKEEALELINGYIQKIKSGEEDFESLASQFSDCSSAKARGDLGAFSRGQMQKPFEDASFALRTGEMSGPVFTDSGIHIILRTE

Regarding `COC(=O)Cc1ccc(S[C@@H]2O[C@@H]3O[C@@]4(C)CC[C@H]5[C@H](C)CC[C@@H]([C@H]2C)[C@@]35OO4)cc1`, the Activity result in the experiment with PC-3 [1] is “Dose-dependent effect”; in the experiment with PC-3 [2], 28%; in the experiment on PC-3 [4] it was “Dose-dependent effect”; with MDA-MB-231, 45%; in the experiment with HepG2, 50%; in the experiment on PC-3 [13], 13.26%. The values for the Activity with PC-3 [15] and in the experiment with PC-3 [16] were 13.21% and “Dose-dependent effect”, respectively. The result in the experiment with PC-3 [3], in the experiment on PC-3 [5], in the experiment with PC-3 [6], with PC-3 [7], with PC-3 [8] and in the experiment with PC-3 [9] was Active. Further, the result in the experiment on PC-3 [10], in the experiment with PC-3 [12], with PC-3 [17] and with PC-3 [21] was Active. In addition, in the experiment on A-431, the IC50 was 13.3 µM. Further, the result in the experiment on PC-3 [11] was inactive. Further, the inhibition result (in experiment [14]; in the experiment on PC-3 [19]) was “Dose-dependent effect” in each case. Also, the inhibition entry (in the experiment with PC-3 [18]; in [20]) was “inactive” in each case.
